Test: Toxicity liver stage against HepG2, at 10uM
Assay type: cell-based
Design: test concentration 10 uM, cell line HepG2-A16-CD81EGFP
Details: human, HepG2-A16-CD81EGFP cells; read-out: INHIBITION
Method in brief: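 Uninfected HepG2-A16-CD81EGFP cells, 3 × 10^3 per well, 1536-well, plated on prespotted compound at 10 μM final, parasite-free screening media added to match infected plates; puromycin 10 μM positive, DMSO 0.5% negative; run in parallel with 48 h PbLuc assay at 37 °C, 5% CO2; viability by CellTiter-Glo luminescence, normalized to controls.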

SMILES | cytotoxicity at 10 µM
O=C(c1sccc1-n1cnnn1)N1CCC(Cc2ccccc2)CC1 | 9.49%
Cc1nc2cc(C(=O)N(CCC#N)CC3CCCO3)ccc2[nH]1 (stereo not given) | -0.58%
O=C(CCc1nc2cccnc2[nH]1)NCc1ccncc1 | 3.72%
CS(=O)(=O)NCC1CCN(C(=O)Oc2ccccc2)CC1 | -151%
CCCNC(=O)c1nc2c(o1)CN(c1ncccn1)C2 | 1.95%
COCC1CN(Cc2ccsc2)Cc2cnn(C)c21 (stereo not given) | 5.58%
COc1ccc(C2CC(=O)Oc3cc(C)[nH]c(=O)c32)cc1 (stereo not given) | -3.16%
COCC(C)(O)CNC(=O)COc1ccccc1OC (stereo not given) | -12.2%
O=C(c1ccc(=O)[nH]n1)N1CC(c2nc(Cc3ccccc3)no2)C1 | -19.3%
O=S(=O)(NCC1(O)CCOc2ccccc21)c1ccc(Br)s1 (stereo not given) | 1.43%
O=S(=O)(NC1=NCN(CCc2cccs2)CN1)c1ccc(F)cc1 | -1.01%
Cc1ccoc1C(=O)N1CCO[C@H]2[C@H](OCC3CCOCC3)CC[C@@H]21 | -6.42%
CC(C)CC(=O)N1CCN(C(=O)N(C)C)CC2(CC(=O)N(C)C2)C1 (stereo not given) | -20.3%
O=C1COC2(CCN(Cc3ccccn3)CC2)CN1CC1CC1 | 13.9%
Cc1c2ncn(CC(=O)N(C)C)c(=O)c2nn1C | -2.56%
CCCn1cc(C(=O)n2nc(C)cc2C)c(S(=O)(=O)N2CCSCC2)n1 | -10.1%
CN(C)[C@@H]1CN(C(=O)c2cc3cccc(F)c3[nH]2)C[C@H]1O | -1.49%
CC(C)NC(=O)C1(Cc2ccccc2-c2cncnc2)CCCNC1 (stereo not given) | 3.67%
O=C(O)c1cccc(CN2CCCC(Cc3ccn[nH]3)C2)c1 (stereo not given) | 5.39%
Cc1cc(C)n(C2CCN(S(C)(=O)=O)CC2)n1 | 15.7%
c1ccc2ncc(CC3CCNCC3)cc2c1 | 1.8%
COCC(=O)NC(CC(C)C)c1nc2cccnc2n1C (stereo not given) | 15.2%
CNC(=O)c1cnc(C)nc1CCNC(=O)CCc1ccccc1 | -0.0555%
O=C(N[C@@H]1CC[C@@H](N2CCCC2)[C@@H]1O)c1cc2cccc(F)c2[nH]1 | 2.91%
Cc1nc(O)c2nnn(C[C@H]3CCCN3C(=O)c3ccccc3C)c2n1 | -7.36%
Cc1ccc(C)c(CC(=O)NC2CCCS(=O)(=O)C2)c1 (stereo not given) | -7.52%
Cc1ccc(CNCCC(O)(c2nccn2C)C(F)(F)F)o1 (stereo not given) | 1.18%
COCCN(CCOC)C(=O)c1ccoc1C | 6.72%

SMILES | cytotoxicity at 10 µM
CC(C)N(C)CCCNC(=O)c1cnn(C(C)C)c1C(F)(F)F | 5.31%
CC(NCc1cccc(COC2CCCC2)c1)c1cnn(C)c1 (stereo not given) | 4.34%
CN(c1nc(Cn2cc(Br)ccc2=O)cs1)C1CC1 | 8.34%
CN1CCN(C(=O)C2(S(C)(=O)=O)CCCC2)Cc2ccccc21 | -4.96%
Cc1noc(C)c1C(C)NC(=O)N1CCC(NC(=O)c2ccsc2)CC1 (stereo not given) | 7.07%
CCN1CC(COC(=O)c2ccc(Br)cc2F)CC1=O (stereo not given) | -2.45%
CCn1nc2c(cc1=O)CN(CCOc1cccc(C#N)c1)CC2 | 4.67%
CNC(=O)c1cc(NC(=O)NC2CC2)ccc1F | 5.13%
COC(=O)CCNC(=O)c1nnn(-c2ccccc2)c1C(F)(F)F | -4.27%
CCNc1cc2c(nn1)CCN(C(=O)C1COc3ccccc3C1)C2 (stereo not given) | -4.83%
COCc1ccc(C(=O)N2CCN(CCS(C)(=O)=O)CC2)cc1 | -1.33%
CCCOC1CCCN(C(=O)c2ccnc(N3CCN(C)CC3)c2)C1 (stereo not given) | -5.7%
O=C(N1CCc2ccccc2CC1)C1(O)Cc2ccccc2C1 | 10.8%
Cc1ccc(NC2CCN(C(=O)CCCc3ccccn3)CC2)nn1 | 16.4%
Cc1cccc(CS(=O)(=O)c2nnc(N3CCOCC3)s2)c1 | -3.48%
c1ccc2c(c1)OCCCC2NCc1nnc2n1CCCCC2 (stereo not given) | -0.044%
COCC(NC(=O)c1cc(C)n(C)n1)c1cccc(C(F)(F)F)c1 (stereo not given) | 9.43%
CC(C)CCn1ccc(NC(=O)N2CCCC2CN2CCOCC2)n1 (stereo not given) | -2.16%
Cc1cn2c(n1)CCC(NC(=O)COCCOc1ccccc1)C2 (stereo not given) | -4.44%
COc1ccc(C2CCCCCN2S(N)(=O)=O)cc1 (stereo not given) | 8.87%
O=C(CN1CCN(c2ccnc3c(F)ccc(F)c23)CC1)NC1CC1 | -1.12%
CC(NCCN1CCN(C(=O)C2CCCC2)CC1)c1nccs1 (stereo not given) | -0.513%
Cc1cc(Cl)ccc1NCc1cnn(C2CCS(=O)(=O)C2)c1 (stereo not given) | 6.51%
COCCN(C(=O)c1ccn(-c2ccc(OC)cc2)n1)C(C)C(N)=O (stereo not given) | 0.337%
COc1ccccc1N1CCCC(Nc2nccnc2C#N)C1 (stereo not given) | 18.3%
Cc1cnc(-c2nc(-c3cccc(CN4CCOCC4)c3)no2)cn1 | -4.21%
CCOCC(=O)NS(=O)(=O)c1ccc(F)cc1C(F)(F)F | 3.25%

Reference: ChEMBL document CHEMBL4513216, “Probing the Open Global Health Chemical Diversity Library for Multistage-Active Starting Points for Next-Generation Antimalarials” (ACS Infect Dis, 2020)
